According to ChEMBL document CHEMBL3098071, “Synthesis and evaluation of novel azoles as potent antifungal agents” (2014):
Converted amounts (≈) assume the structure as drawn.

Legend:
Assay type in all cases: functional
Nakaseomyces glabratus = assay: Antimicrobial activity against Candida glabrata by broth microdilution method
Nannizzia gypsea = assay: Antimicrobial activity against Microsporum gypseum by broth microdilution method
Cryptococcus neoformans = assay: Antimicrobial activity against Cryptococcus neoformans after 72 hrs by broth microdilution method
Summary of the method: (§1)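 Broth microdilution in 96-well plates following NCCLS methods. Compounds were dissolved in DMSO, serially diluted in growth medium, inoculated and incubated at 35°C. MIC read at 24 h for Candida albicans and at 72 h for Cryptococcus neoformans. MIC80 is the first well with about 80% less growth than the drug-free well. Values are means of three replicate tests.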

Candida parapsilosis = assay: Antimicrobial activity against Candida parapsilosis by broth microdilution method; conditions: Lodderomyces parapsilosis
Trichophyton rubrum = assay: Antimicrobial activity against Trichophyton rubrum by broth microdilution method
Candida albicans [1] = assay: Ratio of voriconazole MIC80 to compound MIC80 for Candida albicans SC5314
Aspergillus fumigatus = assay: Antimicrobial activity against Aspergillus fumigatus by broth microdilution method
Candida albicans [2] = assay: Antimicrobial activity against Candida albicans SC5314 after 24 hrs by broth microdilution method; conditions: SC5314, 24 h; summary of the method: as §1
Candida albicans [3] = assay: Ratio of itraconazole MIC80 to compound MIC80 for Candida albicans SC5314
Candida albicans [4] = assay: Antimicrobial activity against Candida albicans Y0109 after 24 hrs by broth microdilution method; conditions: Y0109, 24 h; summary of the method: as §1

| Compound | MIC80 (Nakaseomyces glabratus) [µg/mL] | MIC80 (Nannizzia gypsea) [µg/mL] | MIC80 (Cryptococcus neoformans) [µg/mL] | MIC80 (Candida parapsilosis) [µg/mL] | MIC80 (Trichophyton rubrum) [µg/mL] | Ratio (Candida albicans [1]) | MIC80 (Aspergillus fumigatus) [µg/mL] | MIC80 (Candida albicans [2]) [µg/mL] | Ratio (Candida albicans [3]) | MIC80 (Candida albicans [4]) [µg/mL] |
| --- | --- | --- | --- | --- | --- | --- | --- | --- | --- | --- |
| OC(CN1CCN(CCCSc2nnc(-c3cccc(Cl)c3)o2)CC1)(Cn1cncn1)c1ccc(F)cc1F (centres undefined) | 0.25 (≈ 0.434 µM) | 1 (≈ 1.74 µM) | 0.0625 (≈ 0.108 µM) | 0.25 (≈ 0.434 µM) | 0.0625 (≈ 0.108 µM) | 16 | > 64 | 0.0039 (≈ 0.00677 µM) | 64 | 0.0039 (≈ 0.00677 µM) |
| OC(CN1CCN(CCCSc2nnc(-c3ccc(Cl)cc3)o2)CC1)(Cn1cncn1)c1ccc(F)cc1F (centres undefined) | 0.0625 (≈ 0.108 µM) | 4 (≈ 6.94 µM) | 0.0625 (≈ 0.108 µM) | 0.0625 (≈ 0.108 µM) | 0.25 (≈ 0.434 µM) | 16 | > 64 | 0.0039 (≈ 0.00677 µM) | – | 0.0625 (≈ 0.108 µM) |
| OC(CN1CCN(CCCSc2nnc(-c3ccccc3Br)o2)CC1)(Cn1cncn1)c1ccc(F)cc1F (centres undefined) | 0.0625 (≈ 0.101 µM) | 0.25 (≈ 0.403 µM) | 0.0625 (≈ 0.101 µM) | 0.0625 (≈ 0.101 µM) | 0.25 (≈ 0.403 µM) | – | > 64 | 0.0156 (≈ 0.0251 µM) | – | 0.0625 (≈ 0.101 µM) |
| OC(CN1CCN(CCCSc2nnc(-c3ccc(Br)cc3)o2)CC1)(Cn1cncn1)c1ccc(F)cc1F (centres undefined) | 0.0156 (≈ 0.0251 µM) | 0.25 (≈ 0.403 µM) | 0.25 (≈ 0.403 µM) | 0.0625 (≈ 0.101 µM) | 0.25 (≈ 0.403 µM) | – | > 64 | 0.0625 (≈ 0.101 µM) | – | 0.0625 (≈ 0.101 µM) |
| Cc1ccccc1-c1nnc(SCCCN2CCN(CC(O)(Cn3cncn3)c3ccc(F)cc3F)CC2)o1 (centres undefined) | 0.125 (≈ 0.225 µM) | 0.25 (≈ 0.45 µM) | 0.125 (≈ 0.225 µM) | 0.125 (≈ 0.225 µM) | 0.25 (≈ 0.45 µM) | – | > 64 | 0.25 (≈ 0.45 µM) | – | 0.25 (≈ 0.45 µM) |
| Cc1cccc(-c2nnc(SCCCN3CCN(CC(O)(Cn4cncn4)c4ccc(F)cc4F)CC3)o2)c1 (centres undefined) | 1 (≈ 1.8 µM) | 1 (≈ 1.8 µM) | 1 (≈ 1.8 µM) | 4 (≈ 7.2 µM) | 1 (≈ 1.8 µM) | – | > 64 | 0.125 (≈ 0.225 µM) | – | 0.25 (≈ 0.45 µM) |
| Cc1ccc(-c2nnc(SCCCN3CCN(CC(O)(Cn4cncn4)c4ccc(F)cc4F)CC3)o2)cc1 (centres undefined) | 0.25 (≈ 0.45 µM) | 1 (≈ 1.8 µM) | 1 (≈ 1.8 µM) | 0.025 (≈ 0.045 µM) | 1 (≈ 1.8 µM) | – | > 64 | 0.25 (≈ 0.45 µM) | – | 0.125 (≈ 0.225 µM) |
| COc1ccccc1-c1nnc(SCCCN2CCN(CC(O)(Cn3cncn3)c3ccc(F)cc3F)CC2)o1 (centres undefined) | 1 (≈ 1.75 µM) | 16 (≈ 28 µM) | 4 (≈ 7 µM) | 16 (≈ 28 µM) | 0.25 (≈ 0.437 µM) | – | > 64 | 0.25 (≈ 0.437 µM) | – | 0.125 (≈ 0.219 µM) |
| COc1cccc(-c2nnc(SCCCN3CCN(CC(O)(Cn4cncn4)c4ccc(F)cc4F)CC3)o2)c1 (centres undefined) | 0.25 (≈ 0.437 µM) | 0.25 (≈ 0.437 µM) | 0.25 (≈ 0.437 µM) | 0.25 (≈ 0.437 µM) | 0.0625 (≈ 0.109 µM) | – | > 64 | 0.25 (≈ 0.437 µM) | – | 0.25 (≈ 0.437 µM) |
| COc1ccc(-c2nnc(SCCCN3CCN(CC(O)(Cn4cncn4)c4ccc(F)cc4F)CC3)o2)cc1 (centres undefined) | 0.25 (≈ 0.437 µM) | 0.25 (≈ 0.437 µM) | 0.25 (≈ 0.437 µM) | 0.25 (≈ 0.437 µM) | 0.25 (≈ 0.437 µM) | – | > 64 | 0.25 (≈ 0.437 µM) | – | 0.25 (≈ 0.437 µM) |
| O=[N+]([O-])c1ccccc1-c1nnc(SCCCN2CCN(CC(O)(Cn3cncn3)c3ccc(F)cc3F)CC2)o1 (centres undefined) | 0.25 (≈ 0.426 µM) | 0.25 (≈ 0.426 µM) | 0.125 (≈ 0.213 µM) | 0.125 (≈ 0.213 µM) | 0.25 (≈ 0.426 µM) | – | > 64 | 0.125 (≈ 0.213 µM) | – | 0.25 (≈ 0.426 µM) |
| O=[N+]([O-])c1ccc(-c2nnc(SCCCN3CCN(CC(O)(Cn4cncn4)c4ccc(F)cc4F)CC3)o2)cc1 (centres undefined) | 0.125 (≈ 0.213 µM) | 1 (≈ 1.7 µM) | 0.25 (≈ 0.426 µM) | 0.125 (≈ 0.213 µM) | 1 (≈ 1.7 µM) | – | > 64 | 0.25 (≈ 0.426 µM) | – | 0.125 (≈ 0.213 µM) |
| N#Cc1ccccc1-c1nnc(SCCCN2CCN(CC(O)(Cn3cncn3)c3ccc(F)cc3F)CC2)o1 (centres undefined) | 0.125 (≈ 0.221 µM) | 1 (≈ 1.76 µM) | 0.25 (≈ 0.441 µM) | 0.25 (≈ 0.441 µM) | 0.25 (≈ 0.441 µM) | – | > 64 | 0.125 (≈ 0.221 µM) | – | 0.125 (≈ 0.221 µM) |
| N#Cc1cccc(-c2nnc(SCCCN3CCN(CC(O)(Cn4cncn4)c4ccc(F)cc4F)CC3)o2)c1 (centres undefined) | 0.25 (≈ 0.441 µM) | 1 (≈ 1.76 µM) | 0.25 (≈ 0.441 µM) | 0.25 (≈ 0.441 µM) | 0.25 (≈ 0.441 µM) | – | > 64 | 0.125 (≈ 0.221 µM) | – | 0.125 (≈ 0.221 µM) |
| OC(CN1CCNCC1)(Cn1cncn1)c1ccc(F)cc1F (centres undefined) | 0.25 (≈ 0.773 µM) | 16 (≈ 49.5 µM) | 4 (≈ 12.4 µM) | 2 (≈ 6.19 µM) | 1 (≈ 3.09 µM) | – | > 64 | 0.5 (≈ 1.55 µM) | – | 1 (≈ 3.09 µM) |
| OC(CN1CCN(CCCSc2nnc(-c3ccccc3)o2)CC1)(Cn1cncn1)c1ccc(F)cc1F (centres undefined) | 0.0625 (≈ 0.115 µM) | 1 (≈ 1.85 µM) | 0.0625 (≈ 0.115 µM) | 0.0625 (≈ 0.115 µM) | 0.25 (≈ 0.462 µM) | – | > 64 | 0.0156 (≈ 0.0288 µM) | – | 0.0156 (≈ 0.0288 µM) |
| OC(CN1CCN(CCCSc2nnc(-c3ccccc3F)o2)CC1)(Cn1cncn1)c1ccc(F)cc1F (centres undefined) | 0.0625 (≈ 0.112 µM) | 1 (≈ 1.79 µM) | 0.0625 (≈ 0.112 µM) | 0.25 (≈ 0.447 µM) | 0.0625 (≈ 0.112 µM) | – | > 64 | 0.0625 (≈ 0.112 µM) | – | 0.0156 (≈ 0.0279 µM) |
| OC(CN1CCN(CCCSc2nnc(-c3ccc(F)cc3)o2)CC1)(Cn1cncn1)c1ccc(F)cc1F (centres undefined) | 0.25 (≈ 0.447 µM) | 4 (≈ 7.15 µM) | 0.25 (≈ 0.447 µM) | 0.25 (≈ 0.447 µM) | 0.0625 (≈ 0.112 µM) | – | > 64 | 0.0156 (≈ 0.0279 µM) | – | 0.25 (≈ 0.447 µM) |
| OC(CN1CCN(CCCSc2nnc(-c3ccccc3Cl)o2)CC1)(Cn1cncn1)c1ccc(F)cc1F (centres undefined) | 0.25 (≈ 0.434 µM) | 4 (≈ 6.94 µM) | 0.25 (≈ 0.434 µM) | 0.25 (≈ 0.434 µM) | 0.25 (≈ 0.434 µM) | 16 | > 64 | 0.0039 (≈ 0.00677 µM) | 64 | 0.0039 (≈ 0.00677 µM) |
| OC(Cn1cncn1)(Cn1cncn1)c1ccc(F)cc1F [FLUCONAZOLE] | 1 (≈ 3.27 µM) | 8 (≈ 26.1 µM) | 1 (≈ 3.27 µM) | 1 (≈ 3.27 µM) | > 64 | – | 8 (≈ 26.1 µM) | 0.5 (≈ 1.63 µM) | – | 0.5 (≈ 1.63 µM) |
| CCC(C)n1ncn(-c2ccc(N3CCN(c4ccc(OCC5COC(Cn6cncn6)(c6ccc(Cl)cc6Cl)O5)cc4)CC3)cc2)c1=O (centres undefined) [ITRACONAZOLE] | 0.125 (≈ 0.177 µM) | 1 (≈ 1.42 µM) | 0.125 (≈ 0.177 µM) | 0.125 (≈ 0.177 µM) | 0.5 (≈ 0.709 µM) | – | 1 (≈ 1.42 µM) | 0.25 (≈ 0.354 µM) | – | 0.25 (≈ 0.354 µM) |
| CC(=O)N1CCN(c2ccc(OCC3COC(Cn4ccnc4)(c4ccc(Cl)cc4Cl)O3)cc2)CC1 (centres undefined) [KETOCONAZOLE] | 8 (≈ 15.1 µM) | 2 (≈ 3.76 µM) | 4 (≈ 7.53 µM) | 8 (≈ 15.1 µM) | 8 (≈ 15.1 µM) | – | 2 (≈ 3.76 µM) | 4 (≈ 7.53 µM) | – | 8 (≈ 15.1 µM) |
| C[C@@H](c1ncncc1F)[C@](O)(Cn1cncn1)c1ccc(F)cc1F [VORICONAZOLE] | 0.0625 (≈ 0.179 µM) | 0.125 (≈ 0.358 µM) | 0.0156 (≈ 0.0447 µM) | 0.0625 (≈ 0.179 µM) | 0.25 (≈ 0.716 µM) | – | 0.0625 (≈ 0.179 µM) | 0.0625 (≈ 0.179 µM) | – | 0.0625 (≈ 0.179 µM) |
